From ChEMBL document CHEMBL1949556, “Design and synthesis of boronic acid inhibitors of endothelial lipase” (Bioorg Med Chem Lett, 2012) come the findings set out here.

For assay [1], the target named is T1, Endothelial lipase (Homo sapiens) (UniProt Q9Y5X9).
T1 sequence (whole entry): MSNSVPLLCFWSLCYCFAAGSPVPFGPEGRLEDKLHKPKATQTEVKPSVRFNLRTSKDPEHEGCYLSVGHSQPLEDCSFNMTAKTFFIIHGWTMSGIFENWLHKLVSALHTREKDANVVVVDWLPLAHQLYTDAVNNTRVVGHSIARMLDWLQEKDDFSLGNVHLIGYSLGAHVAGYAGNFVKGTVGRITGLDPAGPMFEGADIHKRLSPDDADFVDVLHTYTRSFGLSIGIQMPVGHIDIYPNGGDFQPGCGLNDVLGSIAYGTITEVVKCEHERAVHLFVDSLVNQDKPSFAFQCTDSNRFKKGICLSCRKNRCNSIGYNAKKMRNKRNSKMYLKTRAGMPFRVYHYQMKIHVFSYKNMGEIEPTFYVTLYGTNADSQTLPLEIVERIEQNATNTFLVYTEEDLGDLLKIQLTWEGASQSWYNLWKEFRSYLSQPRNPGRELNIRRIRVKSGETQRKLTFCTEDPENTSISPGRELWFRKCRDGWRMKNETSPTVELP
Put plainly: Inhibition of human endothelial lipase expressed using recombinant adenovirus using glycerol-tri[9,10(n)-3H]oleate at 50 uM after 1 hr by vesicle assay. In short, it runs like this:
(§1)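 Vesicle-based substrate system with the test agent at a single 50 μM concentration; percent inhibition of lipase activity reported.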

The target in assay [2] is T2, Lipoprotein lipase (Homo sapiens) (UniProt P06858).
T2 sequence (whole entry): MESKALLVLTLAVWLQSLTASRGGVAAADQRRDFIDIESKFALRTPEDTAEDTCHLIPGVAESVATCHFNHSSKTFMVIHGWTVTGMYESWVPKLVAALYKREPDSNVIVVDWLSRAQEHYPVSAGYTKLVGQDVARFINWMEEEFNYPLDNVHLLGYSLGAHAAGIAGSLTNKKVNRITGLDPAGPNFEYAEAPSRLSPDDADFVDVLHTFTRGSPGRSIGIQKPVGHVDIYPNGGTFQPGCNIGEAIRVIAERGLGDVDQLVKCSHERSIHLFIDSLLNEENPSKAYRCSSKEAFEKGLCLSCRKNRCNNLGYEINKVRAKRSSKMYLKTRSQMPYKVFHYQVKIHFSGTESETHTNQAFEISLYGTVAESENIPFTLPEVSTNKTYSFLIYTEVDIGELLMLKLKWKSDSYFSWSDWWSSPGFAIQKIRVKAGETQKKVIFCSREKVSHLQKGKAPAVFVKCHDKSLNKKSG
Put plainly: Inhibition of human lipoprotein lipase expressed using recombinant adenovirus using glycerol-tri[9,10(n)-3H]oleate at 50 uM after 1 hr by vesicle assay. The procedure, abridged:
as §1

The species named for assay [3] is Homo sapiens. Briefly: Selectivity ratio of IC50 for human lipoprotein lipase by micelle assay to IC50 for human endothelial lipase by micelle assay. The procedure, abridged: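 Ratio of lipoprotein lipase IC50 to endothelial lipase IC50, both from micelle assays; unitless.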
The target in assay [4] is T3, Lipoprotein lipase (Homo sapiens, UniProt P06858).
T3 sequence (P06858 whole entry): T2 sequence (whole entry)
Put plainly: Inhibition of human lipoprotein lipase expressed in HEK293 cells using bis-BD-PC and mono-BD-TG as substrate incubated for 10 mins prior to substrate addition by micelle assay. In short, it runs like this: (§2)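 Detergent micelle system, which removes interfacial catalysis and gives direct access to the active site; IC50 taken as mean of two independent experiments, each run in duplicate.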

Assay [5] has as its target T3, Lipoprotein lipase. Briefly: Inhibition of human lipoprotein lipase expressed using recombinant adenovirus using glycerol-tri[9,10(n)-3H]oleate after 1 hr by vesicle assay. The procedure, abridged: (§3)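 Vesicle (interfacial catalysis) substrate system; IC50 taken as mean of two independent experiments, each run in duplicate.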
The species named for assay [6] is Homo sapiens. Briefly: Selectivity ratio of IC50 for human lipoprotein lipase to IC50 for human endothelial lipase by vesicle assay. The procedure, abridged: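 Ratio of lipoprotein lipase IC50 to endothelial lipase IC50, both from vesicle assays; unitless.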
Assay [7] has as its target T4, Endothelial lipase (Homo sapiens, UniProt Q9Y5X9).
T4 sequence (Q9Y5X9 whole entry): T1 sequence (whole entry)
Put plainly: Inhibition of human endothelial lipase overexpressed in HUVEC cells using bis-BD-PC and mono-BD-TG as substrate incubated for 10 mins prior to substrate addition by micelle assay. Format: cell-based. The procedure, abridged: as §2

The target of assay [8] is T4, Endothelial lipase. Put plainly: Inhibition of human endothelial lipase expressed using recombinant adenovirus using glycerol-tri[9,10(n)-3H]oleate after 1 hr by vesicle assay. In short, it runs like this: as §3

For orientation: inhibition means the drop in the measured response relative to a control, in per cent. As a reminder, the IC50 is the midpoint of a concentration-inhibition curve.

The structures appear in SMILES notation.

As to `CCCCCCCCCCCCCCCC(=O)CCl`, the inhibition in assay [1] is 10%; in assay [2], -10%.
As for `CCCCCCCCCCCCCCCC#N`, the figures for the inhibition in assay [1] and in assay [2] were 4% and 14%, respectively.
As for `CCCCCCCCCCCCCCCC(=O)C(F)(F)F`, the inhibition turned out to be 56% in assay [1] and 14% in assay [2].
As to `Cc1ccc(B(O)O)cc1` [TOLYL BORONIC ACID], the Ratio IC50 in the assay listed under Homo sapiens [3] is 1.1; in the assay filed under Homo sapiens [6], 0.5. For the same compound, the IC50 against Lipoprotein lipase [4] came to 25 µM; on Lipoprotein lipase [5] it was 9 µM; against Endothelial lipase [7] it was 22 µM.
On to `CCCCCCCCCCCc1ccc(B2OC(C)(C)C(C)(C)O2)cc1`, for which, in the assay filed under Homo sapiens [3], the Ratio IC50 worked out at 11. Also, the IC50 against Lipoprotein lipase [4] was 15 µM; at Lipoprotein lipase [5], more than 50 µM; on Endothelial lipase [7] it was 1.4 µM; at Endothelial lipase [8], 4.5 µM.
As for `CCCc1ccc(B2OC(C)(C)C(C)(C)O2)cc1`, the results for the Ratio IC50 in the assay listed under Homo sapiens [3] and in the assay filed under Homo sapiens [6] were 4.1 and 5, respectively. Also, the concentration for half-maximal inhibition (IC50) was 25 µM at Lipoprotein lipase [4], 25 µM at Lipoprotein lipase [5], 6 µM at Endothelial lipase [7] and 5 µM on Endothelial lipase [8].
Turning to `CC1(C)OB(c2ccc(-c3ccsc3)cc2)OC1(C)C`, the results for the Ratio IC50 in the assay filed under Homo sapiens [3] and in the assay listed under Homo sapiens [6] were 12 and 10, respectively. The half-maximal inhibitory concentration (IC50) against Lipoprotein lipase [4] turned out to be 36 µM; on Lipoprotein lipase [5], 13 µM; on Endothelial lipase [7], 3.1 µM; on Endothelial lipase [8], 1.3 µM.
On to `CC1(C)OB(c2ccc(-c3ccoc3)cc2)OC1(C)C`, for which the Ratio IC50 was found to be 11 in the assay filed under Homo sapiens [3] and 5.4 in the assay listed under Homo sapiens [6]. Further, the IC50 against Lipoprotein lipase [4] amounted to 33 µM; on Lipoprotein lipase [5], 15 µM; against Endothelial lipase [7], 2.9 µM; on Endothelial lipase [8], 2.8 µM.
As to `CCCCCc1ccc(B(O)O)cc1`, the values for the Ratio IC50 in the assay filed under Homo sapiens [3] and in the assay listed under Homo sapiens [6] were 8 and 15, respectively. In addition, the IC50 at Lipoprotein lipase [4] amounted to 3.8 µM; on Lipoprotein lipase [5] it was 15 µM; at Endothelial lipase [7], 0.47 µM; at Endothelial lipase [8], 1 µM.
`CCCCCCCCCCCCCCCC=O`: the values for the inhibition in assay [1] and in assay [2] were 7% and -1%, respectively.
The corresponding values for `CCCCCCCCCCCCCCCB(O)O` are 90% and 63%.
For the compound `CCCCCc1cccc(B2OC(C)(C)C(C)(C)O2)c1`, the results for the Ratio IC50 in the assay listed under Homo sapiens [3] and in the assay listed under Homo sapiens [6] were 2.8 and 11, respectively. The IC50 against Lipoprotein lipase [4] was found to be 100 µM; at Lipoprotein lipase [5], 45 µM; against Endothelial lipase [7], 35 µM; on Endothelial lipase [8], 4.2 µM.
As for `CCCCCCCCCc1ccc(B2OC(C)(C)C(C)(C)O2)cc1`, the Ratio IC50 in the assay filed under Homo sapiens [3] stood at 15; in the assay filed under Homo sapiens [6] it was 20. In addition, the half-inhibitory concentration (IC50) on Lipoprotein lipase [4] came to 15 µM; at Lipoprotein lipase [5], 50 µM; on Endothelial lipase [7] it was 1 µM; on Endothelial lipase [8], 2.5 µM.
In the case of `CCCc1ccc(B(O)O)cc1`, the Ratio IC50 in the assay filed under Homo sapiens [3] is 3.1; in the assay listed under Homo sapiens [6], 4. Besides, the concentration for half-maximal inhibition (IC50) worked out at 12.5 µM against Lipoprotein lipase [4], 8 µM at Lipoprotein lipase [5], 4 µM against Endothelial lipase [7] and 2 µM on Endothelial lipase [8].
As to `CCCCCCCc1ccc(B(O)O)cc1`, the Ratio IC50 in the assay filed under Homo sapiens [3] is 28; in the assay listed under Homo sapiens [6] it was 18. Also, the concentration for half-maximal inhibition (IC50) came to 9 µM against Lipoprotein lipase [4], 30 µM on Lipoprotein lipase [5], 0.32 µM against Endothelial lipase [7] and 1.7 µM at Endothelial lipase [8].
`CCc1ccc(B(O)O)cc1`: the Ratio IC50 in the assay filed under Homo sapiens [3] worked out at 1; in the assay filed under Homo sapiens [6], 0.3. The IC50 was 20 µM at Lipoprotein lipase [4], 9 µM on Lipoprotein lipase [5] and 19 µM against Endothelial lipase [7].
As for `CCCCCc1ccc(B2OC(C)(C)C(C)(C)O2)cc1`, the Ratio IC50 in the assay listed under Homo sapiens [3] and in the assay listed under Homo sapiens [6] was 19 each time. For the same compound, the concentration for half-maximal inhibition (IC50) against Lipoprotein lipase [4] worked out at 21 µM; on Lipoprotein lipase [5], 50 µM; against Endothelial lipase [7], 1.1 µM; on Endothelial lipase [8] it was 2.6 µM.
With `CC1(C)OB(c2ccc(-c3ccccc3)cc2)OC1(C)C`, the values for the Ratio IC50 in the assay listed under Homo sapiens [3] and in the assay filed under Homo sapiens [6] were 12 and 4.4, respectively. Also, the half-maximal inhibitory concentration (IC50) against Lipoprotein lipase [4] is 12 µM; at Lipoprotein lipase [5], 4.4 µM; against Endothelial lipase [7], 1 µM; on Endothelial lipase [8] it was 1 µM.
In the case of `CC1(C)OB(c2ccc(-c3ccc4ccccc4c3)cc2)OC1(C)C`, the Ratio IC50 in the assay filed under Homo sapiens [3] is 8.8; in the assay filed under Homo sapiens [6], 11. The IC50 against Lipoprotein lipase [4] turned out to be 15 µM; at Lipoprotein lipase [5] it was 22 µM; on Endothelial lipase [7] it was 1.7 µM; at Endothelial lipase [8], 2 µM.
For the compound `CCCCCCCCCc1ccc(B(O)O)cc1`, the Ratio IC50 in the assay filed under Homo sapiens [3] came out at 14; in the assay listed under Homo sapiens [6], 42. For the same compound, the IC50 amounted to 1.4 µM against Lipoprotein lipase [4], 42 µM at Lipoprotein lipase [5], 0.1 µM at Endothelial lipase [7] and 1 µM on Endothelial lipase [8].
On to `CCCCCCCc1ccc(B2OC(C)(C)C(C)(C)O2)cc1`, for which the Ratio IC50 amounted to 17 in the assay filed under Homo sapiens [3] and 16 in the assay filed under Homo sapiens [6]. The IC50 against Lipoprotein lipase [4] was 19 µM; on Lipoprotein lipase [5] it was 55 µM; against Endothelial lipase [7], 1.1 µM; at Endothelial lipase [8] it was 3.5 µM.
On to `CCCCCCCCCc1ccccc1B(O)O`, for which, in the assay listed under Homo sapiens [3], the Ratio IC50 was more than 50. Further, the IC50 against Lipoprotein lipase [4] was more than 500 µM; at Lipoprotein lipase [5], more than 50 µM; against Endothelial lipase [7] it was 11 µM; on Endothelial lipase [8], 50 µM.
Consider `CC1(C)OB(c2ccc(-c3cccs3)cc2)OC1(C)C`, for which the values for the Ratio IC50 in the assay listed under Homo sapiens [3] and in the assay listed under Homo sapiens [6] were 25 and 3.7, respectively. The IC50 came to 40 µM on Lipoprotein lipase [4], 7 µM at Lipoprotein lipase [5], 1.6 µM against Endothelial lipase [7] and 1.9 µM on Endothelial lipase [8].
Consider `CCCCCc1cccc(B(O)O)c1`, for which the Ratio IC50 was 3.8 in the assay listed under Homo sapiens [3] and 4 in the assay filed under Homo sapiens [6]. The IC50 stood at 85 µM against Lipoprotein lipase [4], 50 µM on Lipoprotein lipase [5], 22 µM against Endothelial lipase [7] and 12.8 µM on Endothelial lipase [8].
For the compound `CC1(C)OB(c2ccc(-c3ccc(F)cc3)cc2)OC1(C)C`, the Ratio IC50 in the assay filed under Homo sapiens [3] stood at 30; in the assay listed under Homo sapiens [6] it was 34. The concentration for half-maximal inhibition (IC50) against Lipoprotein lipase [4] came out at 33 µM; on Lipoprotein lipase [5] it was 55 µM; at Endothelial lipase [7], 1.1 µM; on Endothelial lipase [8], 1.6 µM.
In the case of `CCCCCCCCCCCc1ccc(B(O)O)cc1`, the Ratio IC50 in the assay filed under Homo sapiens [3] was 7.5; in the assay listed under Homo sapiens [6], 25. For the same compound, the IC50 on Lipoprotein lipase [4] amounted to 1.5 µM; on Lipoprotein lipase [5], 50 µM; on Endothelial lipase [7], 0.2 µM; on Endothelial lipase [8] it was 2 µM.
As for `CC1(C)OB(c2ccc(-c3ccco3)cc2)OC1(C)C`, the Ratio IC50 was found to be 27 in the assay filed under Homo sapiens [3] and 5 in the assay filed under Homo sapiens [6]. For the same compound, the 50% inhibitory concentration (IC50) stood at 35 µM against Lipoprotein lipase [4], 9.6 µM at Lipoprotein lipase [5], 1.3 µM against Endothelial lipase [7] and 1.9 µM on Endothelial lipase [8].
Turning to `CCCCCCCCCCCCCCCC(=O)C=[N+]=[N-]`, the inhibition in assay [2] came out at 20%.
On to `CCCCCCCCCc1cccc(B(O)O)c1`, for which the Ratio IC50 in the assay filed under Homo sapiens [3] was 19; in the assay listed under Homo sapiens [6], more than 20. For the same compound, the IC50 against Lipoprotein lipase [4] was 95 µM; on Lipoprotein lipase [5], more than 50 µM; on Endothelial lipase [7], 5 µM; on Endothelial lipase [8] it was 2.8 µM.
